From ChEMBL document CHEMBL1145444, “Mechanism-based thrombin inhibitors: design, synthesis, and molecular docking of a new selective 2-oxo-2H-1-benzopyran derivative” (J Med Chem, 2007)

Columns and labels:
[1] = molecular target: Prothrombin (Homo sapiens) (UniProt P00734); assay: Inhibition of thrombin assessed as residual activity at 100 uM after 10 min
Summary of the method: (§1)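 Isolated, purified thrombin was incubated with inhibitor for 10 min, then its proteolytic activity was measured. Screening used 100 µM inhibitor, with lower concentrations for potent compounds. Values are reported as percentage of residual enzyme activity.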

[2] = molecular target: Prothrombin (Homo sapiens) (UniProt P00734); assay: Ratio of kcat for thrombin to Ki for thrombin
Summary of the method: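 Partition ratio is the ratio of product released per inactivation event, calculated as k_cat/k_i, on thrombin.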

Homo sapiens [3] = species on record: Homo sapiens; assay: Selectivity for thrombin over alpha chymotrypsin
Summary of the method: (§2)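 Inactivation rate constant (k_i) and K_I were determined by one of two methods depending on the protease. In the progress-curve method, inhibitor competes with a chromogenic substrate. In the preincubation method, enzyme and inhibitor are incubated first and remaining activity is sampled at regular time intervals. k_i/K_I serves as the potency index, and selectivity is taken as the ratio of k_i/K_I between proteases.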

[4] = molecular target: Prothrombin (Homo sapiens) (UniProt P00734); assay: Ratio of Ki for thrombin to K(inactivation) for thrombin; summary of the method: as §2
[5] = molecular target: Prothrombin (Homo sapiens) (UniProt P00734); assay: Inhibition of thrombin assessed as residual activity at 2 uM after 10 min; summary of the method: as §1
[6] = molecular target: Prothrombin (Homo sapiens) (UniProt P00734); assay: Inhibition of thrombin assessed as residual activity at 10 uM after 10 min; summary of the method: as §1
Homo sapiens [7] = species on record: Homo sapiens; assay: Ratio of Ki for alpha chymotrypsin to K(inactivation) for alpha chymotrypsin; summary of the method: as §2

## O=C(OCc1cc(Cl)ccc1Cl)c1cc2cc(CCl)ccc2oc1=O
[1]
  Activity: 103%

## O=C(Nc1cc(Cl)ccc1O)c1cc2cc(CCl)ccc2oc1=O
[1]
  Activity: 110%

## O=C(Oc1cccc(Cl)c1)c1cc2cc(Oc3ccccc3)ccc2oc1=O
[1]
  Activity: 90%

## Nc1ccc(Cl)cc1OC(=O)c1cc2cc(CCl)ccc2oc1=O
[1]
  Activity: 60%

## CCNC(=O)COc1ccc(Cl)cc1OC(=O)c1cc2cc(CCl)ccc2oc1=O
[2]
  partition ratio kcat/ki: 13.5
Homo sapiens [3]
  Ratio: 5
[4]
  Ratio: 3460 M⁻¹ s⁻¹
[5]
  Activity: 11%
[6]
  Activity: 3%
Homo sapiens [7]
  Ratio: 755 M⁻¹ s⁻¹

## CCOC(=O)COc1ccc(Cl)cc1COC(=O)c1cc2cc(CCl)ccc2oc1=O
[1]
  Activity: 95%

## O=C(Oc1cc(Cl)ccc1Cl)c1cc2cc(CCl)ccc2oc1=O
[2]
  partition ratio kcat/ki: 1.8
Homo sapiens [3]
  Ratio: 0.13

## O=C(Oc1cc(Cl)ccc1Cl)c1cc2cc(Oc3ccccc3)ccc2oc1=O
[1]
  Activity: 94%

## O=C(Nc1cc(Cl)ccc1Cl)c1cc2cc(CCl)ccc2oc1=O
[1]
  Activity: 91%

## O=C(Oc1cccc(Cl)c1)c1cc2cc(CCl)ccc2oc1=O
[2]
  partition ratio kcat/ki: 2.8
Homo sapiens [3]
  Ratio: 0.01

## O=C(OCc1cc(Cl)ccc1O)c1cc2cc(CCl)ccc2oc1=O
[1]
  Activity: 101%
